# Screening data: PubChem BioAssay, several laboratories
# An excerpt weighted towards active compounds, which were near 3.5% of everything screened.
# PAFAH2 FP inh – PAFAH2 enzyme inhibitors, primary screen, biochemical, fluorescence polarization, human; AID 492956, 2010; inhibition, % at 3.39 µM; recombinant PAFAH2, FP-rhodamine activity probe; 340,000 compounds, 0.99% hits; Platelet-activating factor acetylhydrolase 2, cytoplasmic (Homo sapiens), Q99487;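 active means inhibition above the mean over all tested compounds plus 3 SD, cut at about 30% in these data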;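 further: inhibitors block probe labeling of enzyme so polarization drops; 0% = enzyme with DMSO and 100% = wells lacking PAFAH2 protein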
# pPAFAH inh – pPAFAH enzyme inhibitors, primary screen, biochemical, fluorescence polarization, human | Platelet-activating factor acetylhydrolase (Homo sapiens), Q13093 | recombinant pPAFAH, FP-rhodamine probe fluorescence polarization | inhibition, % at 3.39 µM | 330,000 compounds, 1.5% hits | AID 463082, 2010;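 active means inhibition above the mean inhibition across the screen plus 3 SD, cut at about 25% in these data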;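 further: inhibitors block binding of the rhodamine activity-based probe so polarization drops; 0% = enzyme with DMSO and 100% = wells lacking pPAFAH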
# PAFAH1B3 inh – PAFAH1B3 enzyme inhibitors, primary screen, biochemical, fluorescence polarization, human | 340,000 compounds, 0.28% hits | recombinant PAFAH1B3, FP-rhodamine probe | inhibition, % at 3.39 µM | Platelet-activating factor acetylhydrolase IB subunit alpha1 (Homo sapiens), Q15102;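 active means inhibition above the screen-wide average of all tested compounds plus 3 SD, cut at about 25% in these data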;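 further: 0% = enzyme with DMSO only and 100% = wells lacking PAFAH1B3 protein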
# PREPL inhibitor – PREPL enzyme inhibitors, primary screen, biochemical, fluorescence polarization | AID 2751, 2010 | recombinant PREPL, fluorescence polarization activity-based probe | inhibition, % at 5.96 µM | Prolyl endopeptidase-like (Homo sapiens), Q4J6C6 | 320,000 compounds, 0.68% hits; in the data active means inhibition above about 43%;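 further: 0% = enzyme with DMSO and 100% = wells lacking enzyme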
# Target sequence (Q4J6C6 whole entry, looked up): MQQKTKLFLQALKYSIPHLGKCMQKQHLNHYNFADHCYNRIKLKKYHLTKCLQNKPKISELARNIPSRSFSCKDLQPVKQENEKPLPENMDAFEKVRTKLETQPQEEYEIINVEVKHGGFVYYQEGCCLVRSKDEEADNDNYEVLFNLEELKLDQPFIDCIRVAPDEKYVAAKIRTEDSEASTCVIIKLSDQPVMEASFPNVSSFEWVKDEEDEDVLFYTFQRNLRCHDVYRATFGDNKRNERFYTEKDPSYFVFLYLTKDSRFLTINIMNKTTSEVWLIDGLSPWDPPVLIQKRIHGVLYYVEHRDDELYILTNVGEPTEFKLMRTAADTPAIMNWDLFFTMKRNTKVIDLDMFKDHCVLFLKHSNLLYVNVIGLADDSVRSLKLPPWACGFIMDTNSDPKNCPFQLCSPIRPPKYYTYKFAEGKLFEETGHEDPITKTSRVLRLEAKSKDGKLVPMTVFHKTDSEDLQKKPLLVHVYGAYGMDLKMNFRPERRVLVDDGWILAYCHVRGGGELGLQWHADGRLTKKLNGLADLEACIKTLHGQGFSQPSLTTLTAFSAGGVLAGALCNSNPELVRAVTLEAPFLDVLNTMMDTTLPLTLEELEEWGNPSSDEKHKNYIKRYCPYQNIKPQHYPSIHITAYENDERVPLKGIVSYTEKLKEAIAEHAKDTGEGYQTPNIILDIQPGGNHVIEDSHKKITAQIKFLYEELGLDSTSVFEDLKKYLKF
# Apaf1 inhib – inhibitors of human Apaf-1 apoptosome, primary screen, biochemical, DEVD-Rh110 fluorescence, uHTS. 330,000 compounds, 0.71% hits. inhibition, % at 20 µM. reconstituted apoptosome caspase-3 activity. Apoptotic protease-activating factor 1 (Homo sapiens), O14727; active means inhibition of at least 40% at 20 µM;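 further: plate controls were DMSO wells for no effect and DEVD-CHO caspase inhibitor wells for full effect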
#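 System: reconstituted apoptosome with Apaf-1, cytochrome c, caspase-9, procaspase-3, dATP; Signal: Rh110 fluorescence intensity; Schedule: 30 min compound preincubation, 50 min activation, room temperature; Reagent: cytochrome c trigger plus (Z-DEVD)2-Rh110 caspase-3 substrate.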
# PAFAH1B2 inh – PAFAH1B2 enzyme inhibitors, primary screen, biochemical, fluorescence polarization, human | recombinant PAFAH1B2, FP-rhodamine activity probe | 340,000 compounds, 1.2% hits | inhibition, % at 3.39 µM | Platelet-activating factor acetylhydrolase IB subunit alpha2 (Homo sapiens), P68402;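 active means inhibition above the mean of all tested compounds plus 3 SD, cut at about 24% in these data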;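 further: 0% = enzyme with DMSO and 100% = wells lacking PAFAH1B2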
# pPAFAH confirm – pPAFAH (PLA2G7) enzyme inhibitors, confirmation, biochemical, fluorescence polarization, human | AID 463230, 2010 | inhibition, % at 3.39 µM | shares compounds with pPAFAH inh | recombinant pPAFAH, FP-Rh probe fluorescence polarization | 2,300 compounds, 72% hits;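 active means mean inhibition of the triplicate above the hit cutoff set for the earlier primary screen, cut at about 25% in these data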;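 further: 0% = enzyme with DMSO and 100% = wells lacking pPAFAH enzyme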
# Apaf-1 inh conf – Apaf-1 inhibitors, single-dose retest, confirmation, biochemical, fluorescence, DEVD-Rh110, 20 µM; shares compounds with Apaf1 inhib; reconstituted apoptosome, caspase-3 DEVD-Rh110 fluorescence; inhibition, % at 20 µM; 1,800 compounds, 25% hits; AID 504614, 2011;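 active means mean inhibition of at least 40% at 20 µM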;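 further: plate controls were DMSO wells for no effect and DEVD-CHO caspase inhibitor control wells for full effect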
# Rh110 interf inh – Rh110 fluorescence interference by putative Apaf-1 inhibitors, confirmation, artefact control for Apaf-1 inhibitor project, biochemical, 20 µM; AID 504615, 2011; 1,800 tested, under 10 active; quenched caspase reaction; activation (fluorescence interference), % at 20 µM; shares compounds with Apaf1 inhib;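 active means signal rise of 40% or more at 20 µM, treated as a fluorescence artifact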
# Apaf1 inh interf – fluorescence interference of Apaf-1 inhibitor hits, dose response, artefact control for Apaf-1 inhibitor project. shares compounds with Apaf1 inhib. fluorescence interference counterscreen, Apaf-1 assay format. IC50, µM. 460 tested, under 10 active. AID 588538, 2011; call rule not given here
# * = called active by the depositor; nt = no result given.
SMILES,PAFAH2 FP inh,pPAFAH inh,PAFAH1B3 inh,PREPL inhibitor,Apaf1 inhib,PAFAH1B2 inh,pPAFAH confirm,Apaf-1 inh conf,Rh110 interf inh,others
CCOC(=O)C(c1ccccc1)C(Nc1cc(C(F)(F)F)cc(C(F)(F)F)c1)c1ccccn1 (centres undefined),-0.1,3.3,7.7,10.8,-7.8,2.6,nt,nt,nt,
CCC(C(=O)NC1CCCCC1)N(Cc1cccs1)C(=O)c1snc(C(N)=O)c1N (centres undefined),nt,-1.1,nt,5.1,13.7,nt,nt,nt,nt,
CC(C(=O)N(C)C1CCS(=O)(=O)C1)N1C(=O)/C(=C/c2ccco2)SC1=S (centres undefined),-7.6,22.4,-2.3,0.3,1.8,-0.5,nt,nt,nt,
Nc1nnc(SCC(=O)NNC(=O)c2ccccc2)s1,-1.5,nt,-2.9,nt,-9.8,0.9,nt,nt,nt,
CCn1c(SCC(=O)Nc2ccc(Br)cn2)nnc1C1CC1,-1.9,1.0,3.7,-0.8,-6.4,3.9,nt,nt,nt,
CC=CC1OCC(CC)C(CCC)O1 (centres undefined),-0.2,nt,10.1,nt,nt,2.6,nt,nt,nt,
CCCCCCC(=O)Nc1nc(C)c(-c2csc(Nc3cc(OC)ccc3OC)n2)s1,16.4,47.2*,18.3,12.1,49.0*,10.8,41.1*,-9.8,4.5,
Cc1cc(C)c(S(=O)(=O)/N=C2\C=C(Nc3ccc(C(=O)O)cc3)C(=O)c3ccccc32)c(C)c1,36.1*,41.9*,59.7*,32.9,88.7*,26.1*,39.7*,91.6*,18.0,Apaf1 inh interf=>100
CC(=O)c1ccc(NC(=O)COC(=O)c2ccc(F)cc2F)cc1,28.5,19.3,-10.7,4.6,7.2,3.5,nt,nt,nt,
O=C1NN(c2ccc(F)c(Cl)c2)C(=O)/C1=C\c1cccc(OC(=O)c2cccs2)c1,34.5*,40.2*,12.2,31.1,12.5,42.5*,40.9*,nt,nt,
Cc1cc2cc(CNS(=O)(=O)c3ccccc3)ccc2n1C,17.5,47.2*,6.1,31.8,60.9*,13.1,35.1*,12.0,5.3,
CC(C)(C)NC(=O)c1ccc2c(c1)N(CC(=O)N1CCCCC1)C(=O)C(C)(C)O2,6.4,-3.1,0.6,8.6,-17.6,3.9,nt,nt,nt,
O/C=c1\ccc2cccc3nc(C(F)(F)F)nc1c23,12.1,40.3*,22.4,16.0,79.1*,8.6,21.8,86.5*,-40.0,Apaf1 inh interf=20.4*
CN(C(=S)Nc1ccc(SC(F)F)cc1)c1ccc(O)cc1,3.7,51.4*,2.5,21.6,69.9*,7.9,2.1,5.4,1.7,
O=C(O)c1ccc2c(c1)C(=O)/C(=C\c1ccco1)C2=O,17.3,53.8*,35.0*,6.2,30.3,11.6,18.2,nt,nt,
COC(C[C@@H]1O[C@@H]1[C@H](O)COCc1ccccc1)OC,-7.8,3.5,-3.1,-2.9,-10.1,3.8,nt,nt,nt,
CC(C)C(C(=O)O)N1C(=O)/C(=C/C=C/c2ccco2)SC1=S (centres undefined),60.6*,78.5*,23.1,34.6,45.7*,16.8,54.0*,48.4*,6.0,Apaf1 inh interf=>100
O=C(O)c1cc(Cl)ccc1-c1ccc(/C=C/c2cc(C(F)(F)F)[nH]c(=O)n2)o1,8.3,42.8*,-4.0,13.5,3.3,0.8,8.5,nt,nt,
CN1CCN(CC(=O)N2CCn3c4c(c5cc(C6CCCCC6)ccc53)CCCC42)CC1 (centres undefined),-1.7,36.3*,9.4,29.1,58.2*,5.4,53.5*,36.7,7.4,
CCN1C(=O)CC(C(C)C)N(C2CCCC2)c2nc(Nc3ccc(C(=O)NC4CCN(C)CC4)cc3OC)ncc21 (centres undefined),2.0,nt,-0.9,nt,nt,-2.8,nt,nt,nt,
COc1ccc(NC(=O)Nc2ccccc2F)cc1Cl,8.9,-0.8,3.6,3.7,-5.1,3.2,nt,nt,nt,
CN1CCN(CCCN2c3ccccc3Sc3ccc(C(F)(F)F)cc32)CC1,-0.9,37.5*,9.5,26.6,54.1*,3.1,30.3*,10.7,7.6,
CCN(CC)c1ccc(N=Cc2ccc([N+](=O)[O-])o2)cc1,8.9,43.1*,3.6,21.9,55.6*,2.7,16.9,27.5,9.6,
COCCNC(=O)/C(C#N)=C/c1cc(C)n(-c2ccc(C)cc2)c1C,7.6,55.2*,7.2,7.9,4.4,1.1,52.0*,nt,nt,
CC(=O)NC(=S)NNC(=O)C(c1ccccc1)c1ccccc1,5.8,3.1,-2.9,1.1,14.9,6.6,nt,nt,nt,
SMILES,PAFAH2 FP inh,pPAFAH inh,PAFAH1B3 inh,PREPL inhibitor,Apaf1 inhib,PAFAH1B2 inh,pPAFAH confirm,Apaf-1 inh conf,Rh110 interf inh,others
CCOC(=O)c1ccc(NC(=O)C2(c3ccccc3)CCCC2)cc1,-1.7,-11.8,-1.2,0.2,26.6,14.1,nt,nt,nt,
CCc1ccc(S(=O)(=O)/N=C2\C=C(Nc3ccc(O)cc3)C(=O)c3ccccc32)cc1,37.2*,34.8*,65.8*,16.2,95.1*,31.1*,33.1*,95.9*,5.5,Apaf1 inh interf=>100
Nc1c(C(=O)N/N=C/c2cccnc2)oc2nc(-c3ccco3)cc(-c3ccco3)c12,nt,24.0,nt,28.6,-12.0,nt,nt,nt,nt,
O=C(c1ccccc1)c1nn(-c2ccccc2)c2nnc(Cc3ccccc3)c(=O)n12,27.0,41.0*,2.9,3.6,3.9,-1.3,30.2*,nt,nt,
C(=Nc1cccc2c(N=Cc3ccco3)cccc12)c1ccco1,6.3,44.6*,11.4,55.0*,92.5*,6.8,3.2,28.4,-0.3,
Cc1noc(C)c1C(c1ccccc1)S(=O)(=O)c1ccccc1 (centres undefined),-2.8,1.8,7.1,-2.7,-3.5,1.8,nt,nt,nt,
N#Cc1sc(NCc2ccccn2)nc1Cl,-2.5,3.9,2.6,6.4,4.7,-0.9,nt,nt,nt,
Cc1c2ccccc2nc2c(F)c(NCCO)c(F)c(F)c12,25.2,37.1*,19.3,39.5,53.8*,14.3,13.8,21.5,-0.1,
